# Experimental data from different studies.
# Compare with care: the assays were run in different laboratories.
# Technique: competition with immobilised ligand
# RPS6KA3 C-terminal kinase domain: Ribosomal protein S6 kinase alpha-3, C-terminal kinase domain (RPS6KA3, Homo sapiens, UniProt P51812)
# RPS6KA3 N-terminal kinase domain: Ribosomal protein S6 kinase alpha-3, N-terminal kinase domain (RPS6KA3, Homo sapiens, UniProt P51812)
SMILES,target,test,conditions,remaining binding [%]
COc1ccnn2ncc(-c3ccnc(N(C)C)n3)c12,RPS6KA3 C-terminal kinase domain,binding,1 µM,100
C=CC(=O)N1CCC(C(=O)NCC(=O)N2CCN(c3nc(-c4cnc(N)nc4C(F)F)nc(N4CCOCC4)n3)CC2)CC1,RPS6KA3 C-terminal kinase domain,binding,1 µM,63
CN(c1nccc(-c2cnn3ncccc23)n1)C1CC1,RPS6KA3 C-terminal kinase domain,binding,1 µM,100
c1ccc(N2CCN(Cc3nc4ccccc4[nH]3)CC2)nc1,RPS6KA3 C-terminal kinase domain,binding,1 µM,100
CN(C)c1nccc(-c2cnc3ncccn23)n1,RPS6KA3 C-terminal kinase domain,binding,1 µM,78
O=C(c1ccc(Nc2ncc(Cl)c(-c3ccc(Cl)s3)n2)cc1)N1CCC(N2CCCC2)CC1,RPS6KA3 N-terminal kinase domain,binding,1 µM,30
FC(F)(F)Oc1cccc(-c2cnc3ccc(-c4ccncc4)nn23)c1,RPS6KA3 C-terminal kinase domain,binding,5 µM,69
C[C@@H](c1ccc(-n2cnc3c(N)ncnc32)cc1)N1CCc2nn(C)c(Cc3ccccc3)c2C1=O,RPS6KA3 N-terminal kinase domain,binding,0.1 µM,56
Cc1nc(N2CC[C@@H](O)C2)ncc1-c1cc(C(F)(F)F)cc2[nH]ncc12,RPS6KA3 C-terminal kinase domain,binding,1 µM,58
c1cncc(-c2cccc(Nc3nccc(NC4CCCCC4)n3)c2)c1,RPS6KA3 C-terminal kinase domain,binding,10 µM,79
COCCOc1nc(-c2ccc(Cl)nc2)nc2c1CN(C(=O)c1ncn3ccccc13)CC2,RPS6KA3 N-terminal kinase domain,cell-free assay,0.1 µM,100
N[C@H]1CCN(c2nccc(-c3cnn4ncccc34)n2)C1,RPS6KA3 N-terminal kinase domain,binding,1 µM,89
O=C(Nc1ccc(Oc2ccc(F)cc2)cc1)N1CCc2ncccc2[C@H]1c1ccc(F)cc1,RPS6KA3 C-terminal kinase domain,cell-free assay,1 µM,97
COc1cnc(Nc2cccc(S(N)(=O)=O)c2)nc1N1CCN(c2ccccc2)CC1,RPS6KA3 N-terminal kinase domain,binding,1 µM,89
C[C@H]1CCN(c2nccc(-c3cnn4ncccc34)n2)C1,RPS6KA3 C-terminal kinase domain,binding,1 µM,93
O=C(c1ccc(Nc2nccc(-c3cc4ccccc4s3)n2)cc1)N1CCC(N2CCCC2)CC1,RPS6KA3 N-terminal kinase domain,binding,1 µM,78
COc1cnc(Nc2cccc(S(N)(=O)=O)c2)nc1N1CCN(c2ccccc2)C(=O)C1,RPS6KA3 N-terminal kinase domain,binding,1 µM,64
C[C@@]1(Cc2ccc(C#N)cc2)C(=O)N(c2cc(Cl)cc(Cl)c2)c2ncc(C(=O)NC3(c4nc(C5CCC5)no4)CC3)n21,RPS6KA3 C-terminal kinase domain,cell-free assay,1 µM,100
N#Cc1ccccc1CSc1nnc2c(n1)[nH]c1ccccc12,RPS6KA3 N-terminal kinase domain,binding,10 µM,80
